Measured values reported in ChEMBL document CHEMBL4028914, “Structure-Based Design of 6-Chloro-4-aminoquinazoline-2-carboxamide Derivatives as Potent and Selective p21-Activated Kinase 4 (PAK4) Inhibitors” (J Med Chem, 2018).

What was measured:
CYP2C9 = CYP2C9 (Homo sapiens, UniProt P11712); experiment: Inhibition of CYP2C9 in human liver microsomes at 10 uM using diclofenac as substrate preincubated for 10 mins followed by NADPH addition measured after 10 mins by LC-MS/MS method; assay type: ADME; details: probe diclofenac
How it was run: (§1)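 Each CYP isoform was tested at 10 μM compound. Positive controls: α-naphthoflavone (CYP1A2), sulfaphenazole (CYP2C9), ticlopidine (CYP2C19), quinidine (CYP2D6), ketoconazole (CYP3A4).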

[1] = Aqueous solubility of the compound at pH 7.4 by UV-metric method; assay type: physicochemical
[2] = AUC (0 to infinity) in Sprague-Dawley rat at 2 mg/kg, iv by LC-MS/MS method; assay type: ADME, organism-based; set-up: dose 2 mg/kg, route intravenous, time infinity; details: in vivo
How it was run: (§2)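 Single intravenous dose of 2 mg/kg given to Sprague-Dawley rats. Values are the mean ± SD of three independent determinations.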

[3] = Stability in human liver microsomes assessed as compound remaining at 1 uM preincubated for 10 mins followed by NADPH addition measured after 1 hr by LC-MS/MS method; assay type: ADME, microsome; details: read-out: Stability
[4] = Stability in Sprague-Dawley rat blood plasma assessed as compound remaining at 2 uM measured after 60 mins by LC-MS/MS method; assay type: ADME, cell-free; details: read-out: Stability
CYP2C19 = CYP2C19 (Homo sapiens, UniProt P33261); experiment: Inhibition of CYP2C19 in human liver microsomes at 10 uM using S-mephenytoin as substrate preincubated for 10 mins followed by NADPH addition measured after 10 mins by LC-MS/MS method; assay type: ADME; details: probe S-mephenytoin; how it was run: as §1
[5] = Volume of distribution at steady state in Sprague-Dawley rat at 2 mg/kg, iv by LC-MS/MS method; assay type: ADME, organism-based; details: in vivo, read-out: Vdss
How it was run: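 Sprague-Dawley rats receive a single intravenous dose of 2 mg/kg. Pharmacokinetic parameters derived are C0, clearance, Vss, T1/2, AUC(0−t) and AUC(0−∞). Values are averages of three independent determinations, reported as mean ± SD.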

hERG (KCNH2) = hERG (KCNH2) (Homo sapiens, UniProt Q12809); experiment: Inhibition of human ERG at 40 uM by Qpatch assay relative to control
How it was run: (§3)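 hERG current was recorded by automated patch clamp (Qpatch 16×) in CHO cells expressing hERG.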

[6] = Stability in Sprague-Dawley rat blood plasma assessed as compound remaining at 2 uM measured after 120 mins by LC-MS/MS method; assay type: ADME, cell-free; details: read-out: Stability
[7] = Stability in human liver microsomes assessed as compound remaining at 1 uM in absence of NADPH regenerating system measured after 1 hr by LC-MS/MS method; assay type: ADME, microsome; details: read-out: Stability
How it was run: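 Liver microsomal incubation ran for 60 min without the NADPH regenerating system, which was replaced by buffer. Read-out was percent compound remaining.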

[8] = Stability in rat liver microsomes assessed as compound remaining at 1 uM in absence of NADPH regenerating system measured after 1 hr by LC-MS/MS method; assay type: ADME, microsome; details: read-out: Stability
How it was run: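 Control incubation with rat liver microsomes: buffer replaces the NADPH regenerating system for the whole 60 min incubation. Read-out is percent of parent compound remaining.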

[9] = Intrinsic clearance in rat liver microsomes at 1 uM measured after 1 hr by LC-MS/MS method; assay type: ADME, microsome; details: read-out: CLH
[10] = target: Voltage-gated inwardly rectifying potassium channel KCNH2 (Homo sapiens, UniProt Q12809); experiment: Inhibition of human ERG by Qpatch assay; how it was run: as §3
[11] = Clearance in Sprague-Dawley rat at 2 mg/kg, iv by LC-MS/MS method; assay type: ADME, organism-based; details: in vivo; how it was run: as §2
[12] = AUC (0 to t) in Sprague-Dawley rat at 2 mg/kg, iv by LC-MS/MS method; assay type: ADME, organism-based; details: in vivo; how it was run: as §2
[13] = Aqueous solubility of the compound at pH 2.0 by UV-metric method; assay type: physicochemical
[14] = Solubility of the compound in DMSO by UV-metric method; assay type: physicochemical
CYP1A2 = target: T1, CYP1A2 (Homo sapiens, UniProt P05177); experiment: Inhibition of CYP1A2 in human liver microsomes at 10 uM using phenacetin as the substrate preincubated for 10 mins followed by NADPH addition measured after 10 mins by LC-MS/MS method; assay type: ADME; details: probe phenacetin; how it was run: as §1
T1 sequence (P05177 whole entry): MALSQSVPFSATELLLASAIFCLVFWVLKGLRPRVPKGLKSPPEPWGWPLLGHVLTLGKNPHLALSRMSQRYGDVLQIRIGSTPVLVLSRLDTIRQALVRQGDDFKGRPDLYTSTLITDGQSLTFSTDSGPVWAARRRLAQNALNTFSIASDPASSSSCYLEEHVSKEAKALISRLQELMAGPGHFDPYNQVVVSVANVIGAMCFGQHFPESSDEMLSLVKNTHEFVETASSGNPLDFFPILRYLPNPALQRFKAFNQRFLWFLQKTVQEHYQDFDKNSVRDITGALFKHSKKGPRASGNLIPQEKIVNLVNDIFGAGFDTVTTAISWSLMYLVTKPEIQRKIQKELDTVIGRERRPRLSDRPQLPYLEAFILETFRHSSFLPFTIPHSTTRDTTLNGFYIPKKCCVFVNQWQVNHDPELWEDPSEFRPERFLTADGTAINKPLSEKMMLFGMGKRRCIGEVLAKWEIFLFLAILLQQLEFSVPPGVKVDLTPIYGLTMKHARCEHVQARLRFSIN

[15] = Distribution coefficient, logD of the compound at pH 7.4 by UV-metric method; assay type: physicochemical; details: octanol/water
[16] = Half life in rat liver microsomes at 1 uM preincubated for 10 mins followed by NADPH addition measured after 1 hr by LC-MS/MS method; assay type: ADME, microsome
[17] = Dissociation constant, pKa of compound; assay type: physicochemical
[18] = Intrinsic clearance in rat liver at 1 uM measured after 1 hr by LC-MS/MS method; assay type: ADME, tissue-based; details: read-out: CLH
[19] = Intrinsic clearance in human liver at 1 uM measured after 1 hr by LC-MS/MS method; assay type: ADME, tissue-based; details: read-out: CLH
[20] = Intrinsic clearance in human liver microsomes at 1 uM measured after 1 hr by LC-MS/MS method; assay type: ADME, microsome; details: read-out: CLH
[21] = Partition coefficient, log P of the compound by UV-metric method; assay type: physicochemical; details: octanol/water
CYP2D6 = CYP2D6 (Homo sapiens, UniProt P10635); experiment: Inhibition of CYP2D6 in human liver microsomes at 10 uM using dextromethorphan as substrate preincubated for 10 mins followed by NADPH addition measured after 10 mins by LC-MS/MS method; assay type: ADME; details: probe dextromethorphan; how it was run: as §1
[22] = Cmax in Sprague-Dawley rat at 2 mg/kg, iv by LC-MS/MS method; assay type: ADME, organism-based; set-up: dose 2 mg/kg, route intravenous; details: in vivo; how it was run: as §2
[23] = Half life in human liver microsomes at 1 uM preincubated for 10 mins followed by NADPH addition measured after 1 hr by LC-MS/MS method; assay type: ADME, microsome
[24] = Initial concentration in Sprague-Dawley rat at 2 mg/kg, iv by LC-MS/MS method; assay type: ADME, organism-based; details: in vivo; how it was run: as §2
[25] = Half life in Sprague-Dawley rat at 2 mg/kg, iv by LC-MS/MS method; assay type: ADME, organism-based; details: in vivo; how it was run: as §2
CYP3A4 = CYP3A4 (Homo sapiens, UniProt P08684); experiment: Inhibition of CYP3A4 in human liver microsomes at 10 uM using midozolam as substrate preincubated for 10 mins followed by NADPH addition measured after 10 mins by LC-MS/MS method; assay type: ADME; details: probe midozolam; how it was run: as §1
[26] = Stability in rat liver microsomes assessed as compound remaining at 1 uM preincubated for 10 mins followed by NADPH addition measured after 1 hr by LC-MS/MS method; assay type: ADME, microsome; details: read-out: Stability

Chain of CYP2C9 (P11712 whole entry, canonical isoform): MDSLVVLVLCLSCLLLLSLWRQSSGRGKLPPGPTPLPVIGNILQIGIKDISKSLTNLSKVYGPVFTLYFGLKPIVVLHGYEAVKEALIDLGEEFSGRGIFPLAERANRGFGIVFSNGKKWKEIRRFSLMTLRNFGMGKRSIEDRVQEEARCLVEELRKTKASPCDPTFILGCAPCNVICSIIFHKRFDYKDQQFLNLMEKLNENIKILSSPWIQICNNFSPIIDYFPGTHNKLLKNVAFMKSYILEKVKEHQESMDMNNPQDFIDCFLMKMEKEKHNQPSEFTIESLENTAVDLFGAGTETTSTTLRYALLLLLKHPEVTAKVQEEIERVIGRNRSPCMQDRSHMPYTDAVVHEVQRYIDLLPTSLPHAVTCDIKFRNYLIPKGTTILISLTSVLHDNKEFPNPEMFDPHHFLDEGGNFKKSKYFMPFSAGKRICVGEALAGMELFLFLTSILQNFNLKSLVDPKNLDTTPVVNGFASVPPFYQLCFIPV
Chain of CYP2C19 (P33261 whole entry): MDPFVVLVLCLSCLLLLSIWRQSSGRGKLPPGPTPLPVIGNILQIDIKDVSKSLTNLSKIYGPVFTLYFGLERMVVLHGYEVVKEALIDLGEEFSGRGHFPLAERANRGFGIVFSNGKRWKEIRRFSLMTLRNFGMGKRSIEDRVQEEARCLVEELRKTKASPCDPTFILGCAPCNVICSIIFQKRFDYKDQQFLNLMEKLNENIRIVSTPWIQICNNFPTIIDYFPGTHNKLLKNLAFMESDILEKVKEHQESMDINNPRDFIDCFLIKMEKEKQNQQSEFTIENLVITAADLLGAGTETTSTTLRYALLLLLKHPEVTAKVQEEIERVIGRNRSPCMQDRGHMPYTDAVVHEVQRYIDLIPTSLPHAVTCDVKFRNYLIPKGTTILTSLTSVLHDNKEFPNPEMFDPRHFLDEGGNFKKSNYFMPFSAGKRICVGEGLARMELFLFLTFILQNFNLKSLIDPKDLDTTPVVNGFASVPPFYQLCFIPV
Chain of CYP2D6 (P10635 whole entry): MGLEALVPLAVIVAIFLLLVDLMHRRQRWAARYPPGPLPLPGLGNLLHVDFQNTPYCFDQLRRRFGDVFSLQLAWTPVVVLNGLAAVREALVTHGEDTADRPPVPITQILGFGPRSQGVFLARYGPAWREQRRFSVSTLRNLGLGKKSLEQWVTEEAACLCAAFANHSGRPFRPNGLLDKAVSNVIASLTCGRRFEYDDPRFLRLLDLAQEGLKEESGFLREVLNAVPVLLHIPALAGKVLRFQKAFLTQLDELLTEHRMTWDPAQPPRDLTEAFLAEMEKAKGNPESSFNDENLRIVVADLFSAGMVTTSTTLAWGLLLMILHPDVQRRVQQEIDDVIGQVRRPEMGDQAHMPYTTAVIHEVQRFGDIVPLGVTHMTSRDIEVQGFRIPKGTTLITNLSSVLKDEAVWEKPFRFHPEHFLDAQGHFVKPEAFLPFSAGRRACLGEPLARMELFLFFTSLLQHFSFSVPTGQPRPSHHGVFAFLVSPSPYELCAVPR
Chain of CYP3A4 (P08684 whole entry): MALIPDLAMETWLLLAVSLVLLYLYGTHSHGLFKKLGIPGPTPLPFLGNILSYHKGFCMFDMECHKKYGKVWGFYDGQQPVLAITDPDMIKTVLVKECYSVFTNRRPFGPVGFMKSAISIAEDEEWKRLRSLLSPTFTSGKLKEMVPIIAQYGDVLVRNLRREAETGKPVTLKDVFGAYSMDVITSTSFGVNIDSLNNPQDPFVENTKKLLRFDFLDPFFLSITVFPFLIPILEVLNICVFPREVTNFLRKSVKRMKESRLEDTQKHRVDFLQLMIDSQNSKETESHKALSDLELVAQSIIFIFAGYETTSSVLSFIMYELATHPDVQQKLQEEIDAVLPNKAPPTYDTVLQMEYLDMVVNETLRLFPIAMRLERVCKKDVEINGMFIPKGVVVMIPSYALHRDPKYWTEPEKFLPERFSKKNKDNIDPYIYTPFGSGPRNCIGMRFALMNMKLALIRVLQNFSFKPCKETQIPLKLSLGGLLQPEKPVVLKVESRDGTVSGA
Chain of hERG (KCNH2) (Q12809 whole entry): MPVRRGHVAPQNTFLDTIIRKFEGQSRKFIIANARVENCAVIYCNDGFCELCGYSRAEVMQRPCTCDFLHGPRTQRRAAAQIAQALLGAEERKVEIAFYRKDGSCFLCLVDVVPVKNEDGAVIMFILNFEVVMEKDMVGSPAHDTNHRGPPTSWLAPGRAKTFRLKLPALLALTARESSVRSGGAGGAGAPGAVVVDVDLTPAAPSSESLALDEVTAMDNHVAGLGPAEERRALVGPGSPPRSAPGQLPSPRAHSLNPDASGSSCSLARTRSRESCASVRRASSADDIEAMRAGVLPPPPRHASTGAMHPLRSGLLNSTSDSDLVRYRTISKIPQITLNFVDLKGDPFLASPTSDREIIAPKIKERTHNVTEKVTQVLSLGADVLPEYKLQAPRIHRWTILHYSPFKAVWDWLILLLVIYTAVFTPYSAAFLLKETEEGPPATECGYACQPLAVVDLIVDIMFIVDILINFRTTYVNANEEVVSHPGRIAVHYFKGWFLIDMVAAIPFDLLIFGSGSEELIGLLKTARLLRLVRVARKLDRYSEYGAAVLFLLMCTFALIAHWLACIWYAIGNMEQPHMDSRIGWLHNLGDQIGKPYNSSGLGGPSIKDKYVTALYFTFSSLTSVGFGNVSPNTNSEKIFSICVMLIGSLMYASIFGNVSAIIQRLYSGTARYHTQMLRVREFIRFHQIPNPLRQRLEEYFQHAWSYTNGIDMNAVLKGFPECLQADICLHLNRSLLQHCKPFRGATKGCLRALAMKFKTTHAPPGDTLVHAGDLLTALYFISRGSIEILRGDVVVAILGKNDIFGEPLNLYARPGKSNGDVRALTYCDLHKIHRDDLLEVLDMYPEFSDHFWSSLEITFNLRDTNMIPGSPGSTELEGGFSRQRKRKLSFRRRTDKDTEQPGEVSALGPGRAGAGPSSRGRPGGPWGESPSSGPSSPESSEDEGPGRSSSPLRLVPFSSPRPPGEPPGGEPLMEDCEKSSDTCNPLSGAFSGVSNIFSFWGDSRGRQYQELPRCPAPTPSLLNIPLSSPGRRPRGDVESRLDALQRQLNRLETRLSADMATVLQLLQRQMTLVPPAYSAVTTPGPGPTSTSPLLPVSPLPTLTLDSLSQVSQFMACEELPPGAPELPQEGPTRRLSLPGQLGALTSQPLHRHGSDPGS
Chain of Voltage-gated inwardly rectifying potassium channel KCNH2 (Q12809 whole entry): as above

SMILES: C[C@@H]1CN(C(=O)c2nc(Nc3cc(C4CC4)[nH]n3)c3cc(Cl)ccc3n2)CCN1.Cl
- inhibition at 10 min, 10 µM (CYP2C9): 15.1%
- solubility [1]: > 10000 µg/mL
- AUC(0-inf) [2]: 472 ng·h/mL
- remaining at 1 h, 1 µM [3]: 41.9%
- remaining at 1 h, 2 µM [4]: 110%
- inhibition at 10 min, 10 µM (CYP2C19): 12.2%
- Vd [5]: 6.43 L/kg
- inhibition at 40 µM (hERG (KCNH2)): 42%
- remaining at 2 h, 2 µM [6]: 115%
- remaining at 1 h, 1 µM [7]: 103%
- remaining at 1 h, 1 µM [8]: 97%
- microsomal CLint at 1 µM [9]: 33.2 µL/min/mg
- IC50 [10]: > 40 µM
- clearance [11]: 70.7 mL/min/kg
- AUC(0-t) [12]: 465 ng·h/mL
- solubility [13]: > 10000 µg/mL
- solubility [14]: > 30 mM
- inhibition at 10 min, 10 µM (CYP1A2): 17.2%
- logD [15]: 1.9
- half-life at 1 µM [16]: 41.8 min
- pKa [17]: 7.93
- CLint scaled at 1 µM [18]: 59.7 mL/min/kg
- CLint scaled at 1 µM [19]: 25.8 mL/min/kg
- microsomal CLint at 1 µM [20]: 28.7 µL/min/mg
- logP [21]: 2.54
- inhibition at 10 min, 10 µM (CYP2D6): 1.8%
- Cmax [22]: 736 ng/mL
- half-life at 1 µM [23]: 48.4 min
- C0 [24]: 736 ng/mL
- half-life [25]: 87.6 min
- inhibition at 10 min, 10 µM (CYP3A4): 2.3%
- remaining at 1 h, 1 µM [26]: 36.9%
